# CHRM5 PAM: potentiates acetylcholine response at human M5 receptor. activation, % at 3 µM. 0.3% of 360,000 active. CHO-K1 hM5, Fluo-8 calcium, ACh EC20 PAM; 0% = ACh EC20, 100% = ACh EC100. P08912;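 active = activation above the run cutoff, the mean activation of all test compounds plus 3 SD, cut at about 18% in these data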
# Target sequence (P08912 whole entry, looked up): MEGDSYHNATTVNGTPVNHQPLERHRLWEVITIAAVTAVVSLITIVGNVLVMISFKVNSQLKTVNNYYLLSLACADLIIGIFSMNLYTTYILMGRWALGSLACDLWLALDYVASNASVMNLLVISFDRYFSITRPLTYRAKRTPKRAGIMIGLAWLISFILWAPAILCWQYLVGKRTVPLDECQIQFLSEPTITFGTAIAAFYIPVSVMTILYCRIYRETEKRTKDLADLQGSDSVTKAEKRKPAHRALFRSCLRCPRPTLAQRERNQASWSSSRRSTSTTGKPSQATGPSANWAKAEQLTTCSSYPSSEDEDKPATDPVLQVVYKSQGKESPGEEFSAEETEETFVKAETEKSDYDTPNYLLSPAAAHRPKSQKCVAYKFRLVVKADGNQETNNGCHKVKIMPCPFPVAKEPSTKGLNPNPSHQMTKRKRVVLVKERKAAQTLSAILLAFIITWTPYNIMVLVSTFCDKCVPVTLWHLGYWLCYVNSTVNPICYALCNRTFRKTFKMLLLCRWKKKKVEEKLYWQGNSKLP
#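 Assay system: CHO-K1 hM5 cells / Incubation: Fluo-8 loading 80 min at 37 °C plus 30 min room temperature / Technique: Fluo-8 calcium dye fluorescence, kinetic read / Repeats: single replicate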
# M4 ag: CHRM4 agonism in calcium assay. P08173. CHO-K1 hM4/Gqi5, Fluo-8 calcium fluorescence; vehicle 0%, full acetylcholine response 100%. activation, % at 3 µM. 0.14% of 360,000 active;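 active = activation above the run mean over all test wells plus 3 SD, cut at about 32% in these data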;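 also: peak over basal fluorescence ratio per well then scaled between controls; 0% = DMSO wells and 100% = acetylcholine at EC100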
# M5 ag: CHRM5 agonism in calcium assay; 0.19% of 360,000 active; activation, % at 3 µM; P08912; CHO-K1 hM5 cells, Fluo-8 calcium fluorescence; 0% DMSO wells, 100% maximal acetylcholine response;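 active = activation above the run's mean over test compounds plus 3 SD, cut at about 23% in these data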;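 also: signal is peak over basal fluorescence ratio across the kinetic read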
# CHRM5 antagonist: blocks acetylcholine activation of human M5 receptor; CHO-hM5 cells, Fluo-8 calcium fluorescence, ACh EC80; inhibition, % at 3 µM; 0.59% of 360,000 active; AID 624040;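 active = inhibition above a per-plate cutoff, the mean of that plate's test compounds plus 3 SD, cut at about 27% in these data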;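 also: 0% = acetylcholine EC80 with DMSO and 100% = DMSO without agonist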
# CHRM4 antagonist: blocks acetylcholine activation of human M4 receptor; CHO-hM4 cells, ACh EC80, Fluo-8 calcium fluorescence; 0.73% of 360,000 active; inhibition, % at 3 µM; P08173; AID 624125;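 active = inhibition above its plate's cutoff, the mean inhibition of sample wells plus 3 SD, cut at about 27% in these data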;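 also: 0% = acetylcholine EC80 with DMSO and 100% = DMSO without agonist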
# M4 PAM: potentiates acetylcholine response at human M4 receptor. CHO-K1 hM4/Gqi5, Fluo-8 calcium fluorescence, ACh EC20; 0% = ACh EC20, 100% = maximal ACh. AID 624126. P08173. activation, % at 3 µM. 0.4% of 360,000 active;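 active = activation above its plate's cutoff, the mean activation of sample wells plus 3 SD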
# * hit, by the source's call. Shown are actives, neighbours in structure and some others; about 1.9% of the full set was active somewhere.
SMILES,CHRM5 PAM,M4 ag,M5 ag,CHRM5 antagonist,CHRM4 antagonist,M4 PAM
CCC(=O)N(Cc1ccco1)c1nc(-c2ccc(OC)cc2)cs1,-2,-1,-2,1,3,-4
OC(C#CCCN1CCCCC1)(c1ccccc1)C1CCCCC1 (stereo unspecified),-32,3,-20,98*,97*,-59
CC(O)(c1cccc(F)c1)c1nc(-c2cccc(C#N)c2)cs1 (stereo unspecified),-7,2,-1,7,-11,2
Cc1csc2c(N3CCN(C(=O)Nc4ccccc4)CC3)ncnc12,-13,15,8,6,6,-20
Cc1cc2c(cc1C)N(C(=O)CSc1nncn1C)C(C)(C)c1ssc(=S)c1-2,-23,-3,-7,34*,11,-11
O=C(c1cccc(S(=O)(=O)N2CCCCC2)c1)N1CCN(c2ccccc2)CC1,-6,3,-1,21,12,-4
CC1(S(=O)(=O)O)CC(=O)c2ccccc2C1=O (stereo unspecified),-3,1,0,4,0,-3
C[C@H](CO)N1C[C@H](C)[C@@H](CN(C)S(=O)(=O)c2cccs2)Oc2ccc(NC(=O)CCC(F)(F)F)cc2C1=O,-1,-1,-7,3,29*,-6
CO/N=C/C(C#N)=C/c1ccc(OC)c(OC)c1,-1,-1,-10,-2,-5,20*
COc1ccc(C)cc1S(=O)(=O)N1CCC(C(=O)NC2CCCC2)CC1,-1,4,3,4,-6,20*
COc1ccc(C(=O)N/N=C2\SCC(=O)N2Cc2ccc3c(c2)OCO3)c(OC)c1,-8,1,-3,31*,-1,1
COc1cccc(C(=O)NCC(c2ccc3c(c2)OCO3)N2CCN(c3ccc(F)cc3)CC2)c1 (stereo unspecified),-30,7,-6,0,-9,-9
CCOc1ccc(/C=N\NC(=O)CC(=O)NCCc2ccccc2)cc1,6,0,-4,-1,5,-3
COc1ccc(-c2ccc(C(=O)NCc3ccncc3)c3occc23)c(C)c1,-18,16,5,32*,20,-7
S=C(Nc1ccccc1Cl)NC1CCN(Cc2ccccc2)CC1,0,2,-1,-2,-1,1
CCN(CC)S(=O)(=O)c1ccc(Oc2ccccc2)c(N)c1,9,4,-1,8,6,2
CCOC(=O)CNC(=O)Cn1cnc2c(nnn2-c2cccc(OC)c2)c1=O,-1,1,-3,13,8,0
Cc1ccccc1-c1nc(NCCN(C)C)nc2ccsc12,-20,1,-4,56*,56*,-13
O=C(NCCc1ccccc1)C1CCC(=O)N(Cc2cccc(C(F)(F)F)c2)C1 (stereo unspecified),-7,2,-3,21,3,-6
O=C1C(Sc2ccccc2)=C[C@@]2(O)CC[C@@H](O)[C@]1(Sc1ccccc1)[C@H]2O,-8,1,4,0,-6,1
O=C(CN1CCCCCC1)N1c2ccccc2C=Cc2ccccc21,-16,0,-6,80*,95*,-32
CC(C)(CO)NCC(=O)Nc1cc(C(F)(F)F)cc(NC(=O)CNC(C)(C)CO)c1Cl,1,1,-1,4,6,21*
O=C(NCc1ccco1)c1nnc(Cc2ccc(Cl)cc2)o1,1,-2,-2,1,39*,-6
CC(OC(=O)CCCN=C1NS(=O)(=O)c2ccccc21)C(=O)N(C)c1ccccc1 (stereo unspecified),2,2,-1,3,-12,1
Cc1nc2cc(Oc3nc(NCCN(C)C)nc4ccsc34)ccc2s1,-7,5,-3,9,-4,-1
SMILES,CHRM5 PAM,M4 ag,M5 ag,CHRM5 antagonist,CHRM4 antagonist,M4 PAM
COc1ccc(NC(=O)COC(=O)CC2CCCC2)cc1Cl,1,1,1,0,-4,-2
CC1CCCCC12NC(=O)N(CC(=O)Nc1ccccc1F)C2=O (stereo unspecified),0,1,2,6,1,22*
COc1ccc(C2=Nn3c(nnc3-c3ccc(OC)cc3)SC2)cc1,-5,3,-5,9,28*,7
Cc1cc(C)nc(SCC(=O)Nc2ccnc3ccccc23)n1,-20,14,7,35*,10,-8
CC(=O)c1c(C)[nH]c(C(=O)CN2C(=O)NC(C)(c3ccc(C)cc3)C2=O)c1C (stereo unspecified),-8,36*,46*,19,-1,7
N#Cc1c(C(F)(F)F)cc(-c2ccco2)nc1SCc1ccncc1,-5,16,0,26,25,-7
CCc1ccccc1NC(=O)CN1CCN(C(=O)CN2C(=O)NC3(CCCCC3C)C2=O)CC1 (stereo unspecified),-3,0,0,4,1,-2
O=C(CCN1C(=O)[C@@H]2Cc3ccccc3CN2C1=O)Nc1cccc(F)c1,-2,3,0,0,1,0
Cc1nnsc1SCCNC(=O)Nc1ccc(Cl)cc1,-22,14,4,32*,9,-3
Cc1ccc(SC(=O)c2c([N+](=O)[O-])c(C)nn2C)cc1,-30,-1,-19,17,57*,-15
CN1/C(=C\C(=O)c2ccco2)C(C)(C)c2ccccc21,-14,10,4,44*,37*,-20
O=C(COC(=O)/C=C/c1ccc(Cl)cc1)Nc1ccc2c(c1)OCCO2,16,3,0,-4,-14,34*
COc1ccc(C(C(=O)NC2CCCC2)N(C(=O)c2snc(C(N)=O)c2N)c2cccc(O)c2)cc1 (stereo unspecified),-13,21,0,27*,8,-11
O=C(NC(=S)N1CCOCC1)c1cn(-c2ccccc2)nc1-c1ccccc1,-7,8,-2,-2,-10,3
O=C(CN1CCc2ccccc2C1)Nc1ccccc1C(F)(F)F,-5,-1,-5,16,-1,2
Cc1ccc(S(=O)(=O)/N=C2/NC(=O)/C(=C\c3cc(Br)cc(Br)c3O)S2)cc1,-9,11,35*,14,1,-5
CN(CC(=O)Nc1ccc(F)cc1)C(=O)C1CCCC1,-15,0,3,11,4,-2
Cc1cc2ccccc2n1CCNCc1c(C(=O)N2CCOCC2)nc2ccccn12,-6,30,245*,75*,25,-17
CNc1nc(NCc2ccc(C)cc2C)c2sccc2n1,-8,7,5,12,1,-6
CCOC(=O)C1CCN(c2ncnc3c(C)csc23)CC1,-32,22,6,20,35*,-46
CCOc1ccc(-c2nnc(NC(=O)Cc3cc(OC)c(OC)c(OC)c3)o2)cc1,3,0,2,12,18,-5

# Source: PubChem (The Scripps Research Institute Molecular Screening Center)
